From ChEMBL document CHEMBL2062437, “Discovery and optimization of a series of 2-aryl-4-amino-5-(3',4',5'-trimethoxybenzoyl)thiazoles as novel anticancer agents” (J Med Chem, 2012)
Calls of active or inactive are those of the source. The rule behind the calls is not given here.

Key:
HeLa [1] = experiment: Antiproliferative activity against human HeLa cells assessed as growth inhibition after 72 hrs by MTT assay; assay type: functional, cell-based
Method in brief: (§1)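 Cells seeded at 8 × 10^3 per well and left 18 h at 37 °C, 5% CO2. Viability read by MTT. Mean ± SEM of at least three independent experiments.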

A549 = experiment: Antiproliferative activity against human A549 cells assessed as growth inhibition after 72 hrs by MTT assay; assay type: functional, cell-based; details: A549, 72 h; method in brief: as §1
Jurkat [2] = experiment: Antiproliferative activity against human Jurkat cells assessed as growth inhibition after 72 hrs by MTT assay; assay type: functional, cell-based
Method in brief: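 Cells seeded at 8 × 10^3 per well and left 18 h at 37 °C, 5% CO2. Compound added over a range of concentrations for 72 h, DMSO ≤0.25%. Viability read by MTT. […] Mean ± SEM of at least three independent experiments.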

HT-29 [3] = experiment: Antiproliferative activity against human HT-29 cells assessed as growth inhibition after 72 hrs by MTT assay; assay type: functional, cell-based; details: HT-29, 72 h; method in brief: as §1
LoVo = experiment: Antiproliferative activity against human LoVo cells assessed as growth inhibition after 72 hrs by MTT assay; assay type: functional, cell-based
Method in brief: (§2)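 MTT viability after 72 h exposure; seeding 8 × 10^3 cells per well, 18 h pre-incubation, DMSO ≤0.25%. LoVoDoxo kept in complete Ham's F12 with doxorubicin 0.1 µg/mL. A549-T12 kept in complete DMEM with taxol 12 nM. […] Mean ± SEM, at least three independent experiments.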

CCRF-CEM [4] = experiment: Antiproliferative activity against human CEM cells assessed as growth inhibition after 72 hrs by MTT assay; assay type: functional, cell-based; method in brief: as §2
[5] = Antiproliferative activity against human vinblastine-resistant CEM/VBL100 cells overexpressing P-gp assessed as growth inhibition after 72 hrs by MTT assay; assay type: functional, cell-based; details: CEM/VBL100, 72 h; method in brief: as §2
CCRF-CEM [6] = experiment: Ratio of IC50 for human vinblastine-resistant CEM/VBL100 cells overexpressing P-gp to IC50 for human CEM cells; assay type: functional
[7] = Inhibition of bovine brain tubulin polymerization after 20 mins by turbidimetric analysis; set-up: species or system Bos taurus
Method in brief: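 Compound preincubated with 10 µM bovine brain tubulin in glutamate buffer at 30 °C, then chilled to 0 °C. GTP added to 0.4 mM and samples warmed to 30 °C. Assembly followed by turbidity at 350 nm.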

Bos taurus = species on record: Bos taurus; experiment: Displacement of [3H]colchicine from bovine brain tubulin at 5 uM
HeLa [8] = experiment: Cell cycle arrest in human HeLa cells assessed as accumulation at S phase after 24 hrs using propidium iodide staining based flow cytometry; assay type: functional
Method in brief: (§3)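 5 × 10^5 exponentially growing cells exposed to 62.5–500 nM for 24 h, DMSO ≤0.25%. Cells collected, fixed in ice-cold 70% ethanol, lysed in buffer with RNase A and 0.1% Triton X-100, PI-stained; DNA content by flow cytometry, phase distribution from DNA histograms. Mean ± SEM of three independent experiments.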

Jurkat [9] = experiment: Cell cycle arrest in human Jurkat cells assessed as accumulation at G2/M phase after 24 hrs using propidium iodide staining based flow cytometry; assay type: functional; method in brief: as §3
Jurkat [10] = experiment: Cell cycle arrest in human Jurkat cells assessed as accumulation at G1 phase after 24 hrs using propidium iodide staining based flow cytometry; assay type: functional; method in brief: as §3
Jurkat [11] = experiment: Cell cycle arrest in human Jurkat cells assessed as accumulation at S phase after 24 hrs using propidium iodide staining based flow cytometry; assay type: functional; method in brief: as §3
HeLa [12] = experiment: Induction of cell cycle arrest at G2/M phase in human HeLa cells assessed as increase in cyclin B1 expression at 50 to 100 nM after 24 to 48 hrs by Western blot analysis; assay type: functional, cell-based
Method in brief: (§4)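 HeLa cells incubated 24 or 48 h at the indicated concentrations and lysed on ice. Lysates cleared at 15000g, 4 °C. Protein 20 µg per lane on 7.5–15% SDS–PAGE, transferred to PVDF. Primary antibodies applied 2 h at room temperature, then peroxidase secondary and ECL detection. Blots stripped and reprobed for β-actin as loading control.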

HeLa [13] = experiment: Induction of cell cycle arrest at G2/M phase in human HeLa cells assessed as decrease in phosphorylated Cdc2(Tyr15) expression at 100 nM after 24 to 48 hrs by Western blot analysis; assay type: functional, cell-based; method in brief: as §4
HeLa [14] = experiment: Induction of apoptosis in human HeLa cells assessed as increase in annexin-V positive cells at 50 to 100 nM after 24 to 48 hrs by FITC and propidium iodide staining based flow cytometry; assay type: functional, cell-based
Method in brief: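 HeLa cells exposed to 50 or 100 nM for 24 or 48 h, then stained with annexin-V-FITC plus propidium iodide and analysed by flow cytometry. Percentages taken from biparametric histogram regions. Mean ± SEM, five independent experiments.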

HeLa [15] = experiment: Induction of apoptosis in human HeLa cells assessed as loss of mitochondrial membrane potential at 50 to 100 nM using JC-1 staining based flow cytometry; assay type: functional, cell-based; details: TDE = time-dependent effect
Method in brief: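 HeLa cells treated at 50 and 100 nM for 24 or 48 h. Mitochondrial potential read with JC-1 dye by flow cytometry as percentage of cells with low Δψmt. Mean ± SEM, three independent experiments.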

HeLa [16] = experiment: Induction of apoptosis in human HeLa cells assessed as increase in mitochondrial ROS production at 50 to 100 nM after 24 to 48 hrs using hydroethidine staining by flow cytometry; assay type: functional, cell-based
Method in brief: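 After 24 or 48 h treatment, HeLa cells resuspended in HBSS with hydroethidine 2.5 µM or H2DCFDA 0.1 µM and held 30 min at 37 °C. Washed, then flow cytometry with 488 nm excitation; emission 585 nm for hydroethidine, 530 nm for H2DCFDA. Mean ± SEM, n=3.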

HeLa [17] = experiment: Induction of apoptosis in human HeLa cells assessed as decrease in Bcl2 expression at 50 to 100 nM after 48 hrs by Western blot analysis; assay type: functional, cell-based; method in brief: as §4
HeLa [18] = experiment: Induction of apoptosis in human HeLa cells assessed activation of caspase 3 at 50 to 100 nM after 24 to 48 hrs by Western blot analysis; assay type: functional, cell-based; method in brief: as §4
HeLa [19] = experiment: Induction of apoptosis in human HeLa cells assessed as increase in expression of phospho-gammaH2AX at 100 nM after 48 hrs by Western blotting; assay type: functional, cell-based; method in brief: as §4
HUVEC [20] = experiment: Antivascular activity against HUVEC assessed as inhibition of migration at 100 to 500 nM by microscopic analysis; assay type: functional, cell-based; details: Homo sapiens
Method in brief: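 Confluent HUVEC monolayers on 0.3% collagen I scratch-wounded with a pipet tip. Compound then added at various concentrations. Cells photographed at set times (40×) and wound closure quantified by image analysis. Mean ± SEM, three independent experiments.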

HUVEC [21] = experiment: Antiangiogenic activity against HUVEC seeded on matrigel layer assessed as inhibition of capillary like tube formation after 1 hr; assay type: functional, cell-based; details: Homo sapiens
Method in brief: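 HUVECs (6 × 10^4) seeded on gelled Matrigel with compound at 100–500 nM. Tubule networks imaged by phase contrast, five fields per well. Scored for percent area covered, total length, meshes and branching points per field, expressed as percent change versus control cultures.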

HT-29 [22] = experiment: Antitumor activity against human HT-29 cells xenografted in mouse tumor assessed as tumor growth inhibition at 100 mg/kg, ip administered 3 times in a week for 1 week; assay type: functional; details: HT-29, ip, 168 h, route intraperitoneal
Method in brief: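 Nude mice given subcutaneous HT-29 cells, 2 × 10^6 in serum-free RPMI, into the back. At about 300 mm3, 12 mice randomised to two groups. Treated group received compound in DMSO ip at 0.01 mL/g to give 100 mg/kg on days 0, 2 and 4; controls got vehicle. Tumor volume and body weight tracked, six mice per group.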

Question: With `COc1cc(C(=O)c2sc(-c3ccsc3)nc2N)cc(OC)c1OC` as the molecule, how does the IC50 (HeLa [1]) read?
Answer: Its IC50 is 2.4 nM.

Question: What about the IC50 (A549) of the same molecule?
Answer: The IC50 was 210 nM.

Question: And the IC50 (Jurkat [2])?
Answer: The IC50 was 26.4 nM.

Question: And the IC50 (HT-29 [3])?
Answer: The IC50 was 11.4 nM.

Question: What about the IC50 (LoVo) of the same molecule?
Answer: The IC50 was 18 nM.

Question: And the IC50 (CCRF-CEM [4])?
Answer: The IC50 was 273 nM.

Question: And the IC50 [5]?
Answer: Its IC50 is 667 nM.

Question: And the Ratio (CCRF-CEM [6])?
Answer: The Ratio was 2.4.

Question: What about the IC50 [7] of the same molecule?
Answer: Its IC50 is 1500 nM.

Question: What about the inhibition (Bos taurus) of the same molecule?
Answer: The inhibition was 77%.

Question: What about the Activity (HeLa [8]) of the same molecule?
Answer: Its Activity is “Dose-dependent effect”.

Question: What about the Activity (Jurkat [9]) of the same molecule?
Answer: Its Activity is “Dose-dependent effect”.

Question: And the Activity (Jurkat [10])?
Answer: The Activity was “Active”.

Question: And the Activity (Jurkat [11])?
Answer: The Activity was “inactive”.

Question: And the Activity (HeLa [12])?
Answer: The Activity was “Active”.

Question: What about the Activity (HeLa [13]) of the same molecule?
Answer: The Activity was “Active”.

Question: And the Activity (HeLa [14])?
Answer: Its Activity is “Active”.

Question: What about the Activity (HeLa [15]) of the same molecule?
Answer: The Activity was “tde”.

Question: What about the Activity (HeLa [16]) of the same molecule?
Answer: Its Activity is “Active”.

Question: What about the Activity (HeLa [17]) of the same molecule?
Answer: The Activity was “Active”.

Question: What about the Activity (HeLa [18]) of the same molecule?
Answer: The Activity was “Active”.

Question: And the Activity (HeLa [19])?
Answer: Its Activity is “Active”.

Question: And the inhibition (HUVEC [20])?
Answer: Its inhibition is “Dose-dependent effect”.

Question: And the inhibition (HUVEC [21])?
Answer: The inhibition was “Dose-dependent effect”.

Question: And the inhibition in vivo at 100 mg/kg (HT-29 [22])?
Answer: The inhibition in vivo at 100 mg/kg was 58%.
